From ChEMBL document CHEMBL1153737, “Synthesis and antiprotozoal activity of 4-arylcoumarins” (Eur J Med Chem, 2010)

Key:
Leishmania donovani [1] = experiment: Antileishmanial activity against Leishmania donovani MHOM/IN/80/DD8 amastigotes infected in human THP1 cells assessed as decrease of infected macrophages after 72 hrs by Giemsa staining; assay type: functional, organism-based; details: MHOM/IN/80/DD8, THP-1, 72 h
Outline: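 THP1 monocytes (10⁵ cells/ml) differentiated to adherent macrophages with phorbol myristate acetate in complete RPMI, 48 h at 37 °C, 6% CO₂. Infected with stationary-phase promastigotes at cell:parasite ratio 1/10 for 24 h, then washed four times. Compound dilutions added in duplicate chambers for 72 h at 37 °C. Cells methanol-fixed and Giemsa-stained. Amphotericin B and DMSO controls included.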

Leishmania donovani [2] = experiment: Antileishmanial activity against Leishmania donovani MHOM/IN/80/DD8 promastigotes assessed as parasite viability after 48 hrs by Alamar blue assay; assay type: functional, organism-based; details: MHOM/IN/80/DD8, 48 h
Outline: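 Late log-phase promastigotes in complete RPMI (10% FCS, L-glutamine/penicillin–streptomycin) with 10% Alamar Blue and a range of compound concentrations, final DMSO <0.5%. Incubated 48 h at 27 °C. Viability read as Alamar Blue reduction by absorbance at 570 and 630 nm.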

[3] = Selectivity index, ratio of IC50 for human THP1 cells to IC50 for Plasmodium falciparum W2; assay type: toxicity, cell-based, THP-1; details: read-out: Ratio IC50
[4] = Selectivity index, ratio of IC50 for human THP1 cells to IC50 for Leishmania donovani MHOM/IN/80/DD8 amastigotes; assay type: toxicity, cell-based, THP-1; details: read-out: Ratio IC50
Outline: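 SI Ama computed as IC50 on THP1 cells divided by IC50 on intracellular L. donovani amastigotes, with amastigote IC50 taken from three independent experiments.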

THP-1 = experiment: Cytotoxicity against human THP1 cells assessed as cell viability after 72 hrs by Alamar blue assay; assay type: cell-based; details: THP-1, 72 h
Plasmodium falciparum = experiment: Antiplasmodial activity against multidrug-resistant Plasmodium falciparum W2 infected human erythrocytes after 48 hrs by flow cytometry; assay type: functional, organism-based; details: W2, 48 h

Row | SMILES | IC50 (Leishmania donovani [1]) | IC50 (Leishmania donovani [2]) | selectivity ratio [3] | selectivity ratio [4] | IC50 (THP-1) | IC50 (Plasmodium falciparum)
1 | COc1cc(-c2cc(=O)oc3cc(OC)c(OC)cc23)ccc1O | 30.4 µM | 94.2 µM | > 6.1 | > 4.5 | > 137 µM | 22.5 µM
2 | COc1ccc(-c2cc(=O)oc3cc(OC)c(OC)cc23)cc1OC | 1.1 µM | > 292 µM | – | > 265 | > 292 µM | > 117 µM
3 | COc1ccc2oc(=O)cc(-c3ccc(OC)c(OC)c3)c2c1 | 5.4 µM | > 160 µM | – | > 29.6 | > 160 µM | > 160 µM
4 | COc1ccc(-c2cc(=O)oc3ccccc23)cc1OC | 26.4 µM | > 176 µM | > 14.7 | > 6.7 | > 176 µM | 12 µM
5 | COc1ccc(-c2cc(=O)oc3cc(OC)c(OC)c(OC)c23)cc1OC | 4.3 µM | > 78 µM | 3 | 18.1 | 78 µM | 25.8 µM
6 | C[C@@H]1[C@H](O)[C@@H](C)/C=C/C=C/C=C/C=C/C=C/C=C/C=C/[C@H](O[C@@H]2O[C@H](C)[C@@H](O)[C@H](N)[C@@H]2O)C[C@@H]2O[C@](O)(C[C@@H](O)C[C@@H](O)[C@H](O)CC[C@@H](O)C[C@@H](O)CC(=O)O[C@H]1C)C[C@H](O)[C@H]2C(=O)O [AMPHOTERICIN B] | 0.1 µM | – | – | 140 | 14 µM | –
7 | COc1ccc2c(-c3ccc(OC)c(OC)c3)cc(=O)oc2c1 | > 25 µM | 25.6 µM | 1 | – | 64 µM | 64 µM
8 | COc1cc2oc(=O)cc(-c3ccc(O)cc3)c2cc1OC | > 67 µM | > 67 µM | – | – | > 67 µM | > 67 µM
